ChEMBL document CHEMBL4251654, “Structure-based design of human immuno- and constitutive proteasomes inhibitors” (Eur J Med Chem, 2018)

Assays:
[1] = biological target: T1, Proteasome Macropain subunit MB1 (Homo sapiens, UniProt P28074); test: Inhibition of human 20S constitutive proteasome beta-5 using Suc-LLVY-AMC as substrate incubated for 15 mins measured for 45 mins by fluorescence assay
T1 sequence (P28074 whole entry): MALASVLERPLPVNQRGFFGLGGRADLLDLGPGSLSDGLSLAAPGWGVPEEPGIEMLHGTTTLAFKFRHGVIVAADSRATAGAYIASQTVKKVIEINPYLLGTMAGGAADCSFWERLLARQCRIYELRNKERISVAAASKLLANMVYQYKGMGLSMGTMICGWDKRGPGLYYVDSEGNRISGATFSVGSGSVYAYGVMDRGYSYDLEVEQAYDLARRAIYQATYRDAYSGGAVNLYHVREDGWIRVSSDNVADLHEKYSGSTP
In short: (§1)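 Human 20S cCP or iCP (0.3 nM) was exposed to compound (0.001-50 μM) for 15 min in pH 8 buffer of 20 mM Tris-HCl, 10% glycerol, 0.01% SDS, 2% DMSO. Suc-LLVY-AMC at 20 μM followed. Fluorescence (ex 360/em 460 nm) was read 45 min at 37 °C versus untreated enzyme.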

[2] = biological target: T2, Proteasome subunit beta type-8 (Homo sapiens, UniProt P28062); test: Inhibition of human 20S immunoproteasome beta-5 using Suc-LLVY-AMC as substrate incubated for 15 mins measured for 45 mins by fluorescence assay; in short: as §1
T2 sequence (P28062 whole entry): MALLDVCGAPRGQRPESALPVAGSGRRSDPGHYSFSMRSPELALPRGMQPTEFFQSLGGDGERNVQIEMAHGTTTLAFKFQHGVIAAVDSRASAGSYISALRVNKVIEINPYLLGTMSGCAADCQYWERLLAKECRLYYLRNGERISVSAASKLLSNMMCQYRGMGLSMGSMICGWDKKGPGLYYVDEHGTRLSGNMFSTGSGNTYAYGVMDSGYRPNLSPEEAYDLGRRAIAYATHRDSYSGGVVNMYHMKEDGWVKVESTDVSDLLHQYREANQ

[3] = biological target: T3, Proteasome Macropain subunit MB1 (Homo sapiens) (UniProt P28074); test: Inhibition of human 20S constitutive proteasome beta-5 at 50 uM using Suc-LLVY-AMC as substrate incubated for 15 mins measured for 45 mins by fluorescence assay relative to control; in short: as §1
T3 sequence (whole entry): T1 sequence (P28074 whole entry)

[4] = biological target: T4, Proteasome subunit beta type-8 (Homo sapiens) (UniProt P28062); test: Inhibition of human 20S immunoproteasome beta-5 at 50 uM using Suc-LLVY-AMC as substrate incubated for 15 mins measured for 45 mins by fluorescence assay relative to control; in short: as §1
T4 sequence (whole entry): T2 sequence (P28062 whole entry)

[5] = biological target: T5, Proteasome subunit beta type-9 (Homo sapiens, UniProt P28065); test: Inhibition of human 20S immunoproteasome beta-1 using Ac-PAL-AMC as substrate incubated for 15 mins measured for 45 mins by fluorescence assay
T5 sequence (P28065 whole entry): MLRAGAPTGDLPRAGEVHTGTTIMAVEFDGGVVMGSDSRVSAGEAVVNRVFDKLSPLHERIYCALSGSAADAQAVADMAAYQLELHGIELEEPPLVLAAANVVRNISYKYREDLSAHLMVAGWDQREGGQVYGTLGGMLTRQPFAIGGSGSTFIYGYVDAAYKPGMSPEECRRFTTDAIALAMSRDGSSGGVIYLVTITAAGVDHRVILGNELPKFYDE
In short: (§2)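 Human 20S immunoproteasome (0.3 nM) was given 15 min with compound (0.001-50 μM) in pH 8 buffer of 20 mM Tris-HCl, 10% glycerol, 0.01% SDS, 2% DMSO. Ac-PAL-AMC at 50 μM was the substrate. Fluorescence (ex 360/em 460 nm) was followed 45 min at 37 °C relative to control.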

[6] = biological target: T6, Proteasome component C5 (Homo sapiens) (UniProt P20618); test: Inhibition of human 20S constitutive proteasome beta-1 at 50 uM using Z-LLE-betaNA as substrate incubated for 15 mins measured for 45 mins by fluorescence assay relative to control
T6 sequence (whole entry): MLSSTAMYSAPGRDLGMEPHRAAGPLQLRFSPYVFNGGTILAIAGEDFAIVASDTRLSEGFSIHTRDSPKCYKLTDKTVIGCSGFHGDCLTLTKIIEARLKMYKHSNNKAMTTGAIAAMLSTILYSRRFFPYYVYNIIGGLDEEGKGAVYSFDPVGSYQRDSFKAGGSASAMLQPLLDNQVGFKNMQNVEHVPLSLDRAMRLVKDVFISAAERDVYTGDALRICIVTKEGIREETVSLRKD
In short: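 Human 20S constitutive proteasome, 0.3 nM, was preincubated 15 min with compound (0.001-50 μM) in pH 8 Tris-HCl 20 mM, 10% glycerol, 0.01% SDS, 2% DMSO. Z-LLE-βNA at 50 μM was added. βNA fluorescence (ex 340/em 404 nm) was monitored 45 min at 37 °C against an untreated control.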

[7] = biological target: T7, Proteasome subunit beta type-9 (Homo sapiens) (UniProt P28065); test: Inhibition of human 20S immunoproteasome beta-1 at 50 uM using Ac-PAL-AMC as substrate incubated for 15 mins measured for 45 mins by fluorescence assay relative to control; in short: as §2
T7 sequence (whole entry): T5 sequence (P28065 whole entry)

[8] = biological target: T8, Proteasome subunit beta type-10 (Homo sapiens, UniProt P40306); test: Inhibition of human 20S immunoproteasome beta-2 using BocLRR-AMC as substrate incubated for 15 mins measured for 45 mins by fluorescence assay
T8 sequence (P40306 whole entry): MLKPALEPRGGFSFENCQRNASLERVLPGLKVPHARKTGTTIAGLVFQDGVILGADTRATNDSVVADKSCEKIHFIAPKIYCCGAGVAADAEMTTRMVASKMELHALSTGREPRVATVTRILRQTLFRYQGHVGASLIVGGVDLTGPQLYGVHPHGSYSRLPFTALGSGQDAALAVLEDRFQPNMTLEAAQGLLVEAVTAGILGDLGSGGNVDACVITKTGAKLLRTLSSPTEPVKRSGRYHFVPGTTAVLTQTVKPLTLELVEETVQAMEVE

[9] = biological target: Proteasome Macropain subunit (Homo sapiens) (UniProt P49721); test: Inhibition of human 20S constitutive proteasome beta-2 at 50 uM using BocLRR-AMC as substrate incubated for 15 mins measured for 45 mins by fluorescence assay relative to control
Sequence of Proteasome Macropain subunit (Homo sapiens) (P49721 whole entry): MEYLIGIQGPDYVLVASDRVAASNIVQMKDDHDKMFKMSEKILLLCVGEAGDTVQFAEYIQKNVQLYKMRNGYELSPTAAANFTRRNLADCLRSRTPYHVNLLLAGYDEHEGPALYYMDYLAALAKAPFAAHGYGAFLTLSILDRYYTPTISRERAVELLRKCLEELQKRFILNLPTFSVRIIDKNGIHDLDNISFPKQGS
In short: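 Purified human 20S proteasome (cCP or iCP), 0.3 nM, preincubated 15 min with compound (0.001-50 μM) in pH 8 buffer of 20 mM Tris-HCl, 10% glycerol, 0.005% Triton X-100, 2% DMSO. Then Boc-LRR-AMC at 50 μM was added. AMC fluorescence (ex 360/em 460 nm) was followed 45 min at 37 °C. Activity is relative to an untreated control.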

[10] = biological target: T9, Proteasome subunit beta type-10 (Homo sapiens) (UniProt P40306); test: Inhibition of human 20S immunoproteasome beta-2 at 50 uM using BocLRR-AMC as substrate incubated for 15 mins measured for 45 mins by fluorescence assay relative to control
T9 sequence (whole entry): T8 sequence (P40306 whole entry)

[11] = test system: Huh-7; test: Cytotoxicity against human HuH7 cells assessed as reduction in cell viability after 48 hrs by Hoechst 33342 staining based HCS assay; assay type: functional; conditions: huh-7
In short: (§3)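 Cells were grown at 37 °C, 5% CO2 in medium with 10% FBS, 1% penicillin-streptomycin, 2 mM glutamine: DMEM for HuH7, MDA-MB-231 and fibroblasts, EMEM for Caco2, McCoy's for HCT116, RPMI for PC3 and NCI-H727. 4000 cells/well were seeded and dosed 24 h later at 0.1-25 μM final, from DMSO stocks. After 48 h they were fixed in ethanol/acetic acid and Hoechst-stained nuclei were counted by imaging. Survival is relative to DMSO. EC50 came from dose-response curves.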

[12] = test system: Caco-2; test: Cytotoxicity against human Caco2 cells assessed as reduction in cell viability after 48 hrs by Hoechst 33342 staining based HCS assay; assay type: functional; conditions: caco-2; in short: as §3
[13] = test system: MDA-MB-231; test: Cytotoxicity against human MDA-MB-231 cells assessed as reduction in cell viability after 48 hrs by Hoechst 33342 staining based HCS assay; assay type: functional; conditions: mda-mb-231; in short: as §3
[14] = test system: HCT-116; test: Cytotoxicity against human HCT116 cells assessed as reduction in cell viability after 48 hrs by Hoechst 33342 staining based HCS assay; assay type: functional; in short: as §3
[15] = test system: PC-3; test: Cytotoxicity against human PC3 cells assessed as reduction in cell viability after 48 hrs by Hoechst 33342 staining based HCS assay; assay type: functional; conditions: pc-3; in short: as §3
[16] = test system: NCI-H727; test: Cytotoxicity against human NCI-H727 cells assessed as reduction in cell viability after 48 hrs by Hoechst 33342 staining based HCS assay; assay type: functional; conditions: nci-h727; in short: as §3
[17] = test system: MCF7; test: Cytotoxicity against human MCF7 cells assessed as reduction in cell viability after 48 hrs by Hoechst 33342 staining based HCS assay; assay type: functional
[18] = test system: Fibroblast; test: Cytotoxicity against human fibroblasts assessed as reduction in cell viability at 25 uM after 48 hrs by Hoechst 33342 staining based HCS assay

| SMILES | IC50 [1] [µM] | IC50 [2] [µM] | inhibition [3] [%] | inhibition [4] [%] | IC50 [5] [µM] | inhibition [6] [%] | inhibition [7] [%] | IC50 [8] [µM] | inhibition [9] [%] | inhibition [10] [%] | EC50 [11] | EC50 [12] | EC50 [13] | EC50 ([14]; hct-116) | EC50 [15] | EC50 [16] | EC50 ([17]; mcf7) | Activity [18] | EC50 ([14]; Homo sapiens, HCT-116, 48 h, read-out: EC50) [µM] | EC50 ([17]; Homo sapiens, MCF7, 48 h, read-out: EC50) [µM] |
| --- | --- | --- | --- | --- | --- | --- | --- | --- | --- | --- | --- | --- | --- | --- | --- | --- | --- | --- | --- | --- |
| C[C@H](NC(=O)Cc1cccc(Oc2ccccc2)c1)C(=O)N[C@@H](C[C@]1(O)C(=O)Nc2ccccc21)C(=O)NCc1ccccc1 | 0.35 | 0.26 | > 85 | > 85 | 14 | > 85 | > 85 | 14.3 | > 85 | > 85 | – | – | – | – | – | – | – | – | – | – |
| C[C@H](NC(=O)[C@H](Cc1ccc(OCc2ccccc2)cc1)NC(=O)OC(C)(C)C)C(=O)N[C@@H](C[C@]1(O)C(=O)Nc2ccccc21)C(=O)NCC(C)(C)C | 11.3 | 12.6 | > 85 | > 85 | 21 | > 85 | > 85 | 30 | > 85 | > 85 | – | – | – | – | – | – | – | – | – | – |
| CC(C)(C)OC(=O)N[C@@H](Cc1ccc(OCc2ccccc2)cc1)C(=O)NCC(=O)N[C@@H](C[C@]1(O)C(=O)Nc2ccccc21)C(=O)NCc1ccccc1 | 6.2 | 7.8 | > 85 | > 85 | 12.6 | > 85 | > 85 | 8.9 | > 85 | > 85 | – | – | – | – | – | – | – | – | – | – |
| NCCCC[C@H](NC(=O)[C@@H](N)Cc1ccc(OCc2ccccc2)cc1)C(=O)N[C@@H](C[C@]1(O)C(=O)Nc2ccccc21)C(=O)NCc1ccccc1 | 2.9 | 3.8 | > 85 | > 85 | 4.3 | > 85 | > 85 | 0.82 | > 85 | > 85 | – | – | – | – | – | – | – | – | – | – |
| C[C@H](NC(=O)[C@H](Cc1ccc(OCc2ccccc2)cc1)NC(=O)OC(C)(C)C)C(=O)N[C@@H](C[C@]1(O)C(=O)Nc2ccccc21)C(=O)NCC1CCCCC1 | 4.3 | 5.2 | > 85 | > 85 | 4.8 | > 85 | > 85 | 16 | > 85 | > 85 | – | – | – | – | – | – | – | – | – | – |
| C[C@H](NC(=O)[C@H](Cc1ccc(OCc2ccccc2)cc1)NC(=O)OC(C)(C)C)C(=O)N[C@@H](C[C@]1(O)C(=O)Nc2ccccc21)C(=O)NCc1cccc2ccccc12 | 1.4 | 1.9 | > 85 | > 85 | 2.77 | > 85 | > 85 | 2.7 | > 85 | > 85 | – | – | – | – | – | – | – | – | – | – |
| C[C@@H](NC(=O)[C@H](Cc1ccc(OCc2ccccc2)cc1)NC(=O)OC(C)(C)C)C(=O)N[C@@H](C[C@]1(O)C(=O)Nc2ccccc21)C(=O)NCc1ccccc1 | 9.2 | 13.2 | > 85 | > 85 | 12.5 | > 85 | > 85 | 21.4 | > 85 | > 85 | – | – | – | – | – | – | – | – | – | – |
| CC(C)(C)OC(=O)N[C@@H](Cc1ccc(OCc2ccccc2)cc1)C(=O)N[C@@H](CC(N)=O)C(=O)N[C@@H](C[C@]1(O)C(=O)Nc2ccccc21)C(=O)NCc1ccccc1 | 1.48 | 1.6 | > 85 | > 85 | 16.1 | > 85 | > 85 | – | – | – | Not Active | Not Active | Not Active | Not Active | Not Active | Not Active | Not Active | Non-Toxic | – | – |
| C[C@H](NC(=O)[C@H](Cc1ccc(OCc2ccccc2)cc1)NC(=O)OC(C)(C)C)C(=O)N[C@@H](C[C@]1(O)C(=O)Nc2ccccc21)C(=O)NCc1ccccc1 | – | – | – | – | – | – | – | – | – | – | Not Active | Not Active | Not Active | – | Not Active | Not Active | – | Non-Toxic | 32 | 26 |
